Changes are numbered by the printed parent chain. Names may count otherwise. “Also recorded” adds a separate entry of the source. Where no end group is shown, it is not given here.
Experiments:
[1] = tested on: myosin-X MyTH4–FERM cassette; test: Pull-down with GST-fused C-terminal tail peptides of α- and β-tubulins; format: binding, human; conditions: for binding of tubulin C-terminal acidic tail peptides: 20 mM Tris–HCl (pH 8.0), 50 mM NaCl, 1 mM DTT, 4°C, 30 min
Procedure, shortened: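 Purified MyTH4–FERM cassette was mixed with GST-fused α1A-tubulin (399–451) or β2B-tubulin (390–445) tail peptide in 20 mM Tris–HCl pH 8.0, 50 mM NaCl, 1 mM DTT at 4°C for 30 min. Glutathione-Sepharose was then added for 10 min at 4°C, with five washes. Elution used 20 mM glutathione in 50 mM Tris–HCl pH 8.0 with 150 mM NaCl, then SDS–PAGE.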

[2] = molecular target: T1, myosin-X MyTH4–FERM cassette K1647D/K1650D (human, UniProt Q9HD67 1486-2058, Δ20 deletion (residues 1872–1891) | K1647D | K1650D); test: pull-down
T1 sequence (looked up): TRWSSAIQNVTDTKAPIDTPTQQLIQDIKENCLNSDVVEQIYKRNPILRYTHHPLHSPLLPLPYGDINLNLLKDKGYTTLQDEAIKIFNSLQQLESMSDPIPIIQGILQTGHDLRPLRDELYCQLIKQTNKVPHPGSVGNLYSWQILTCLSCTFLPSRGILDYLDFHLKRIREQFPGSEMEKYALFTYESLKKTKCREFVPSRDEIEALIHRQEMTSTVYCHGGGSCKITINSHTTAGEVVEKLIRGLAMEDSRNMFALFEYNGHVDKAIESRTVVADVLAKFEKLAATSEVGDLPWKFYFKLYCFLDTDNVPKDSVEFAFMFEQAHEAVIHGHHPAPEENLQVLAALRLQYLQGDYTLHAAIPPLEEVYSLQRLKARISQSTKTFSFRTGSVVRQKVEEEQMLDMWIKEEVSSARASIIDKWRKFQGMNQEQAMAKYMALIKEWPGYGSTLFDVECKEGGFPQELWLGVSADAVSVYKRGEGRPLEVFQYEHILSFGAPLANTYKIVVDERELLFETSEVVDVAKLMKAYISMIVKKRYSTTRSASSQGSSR

[3] = molecular target: T2, myosin-X MyTH4–FERM cassette F2002K (human, UniProt Q9HD67 1486-2058, Δ20 deletion (residues 1872–1891) | F2002K); test: pull-down
T2 sequence (looked up): T1 sequence (looked up) with D162K, D165K, F497K

[4] = tested on: C-terminal acidic tail peptide of β2B-tubulin; test: Pull-down of wild-type and mutated MyTH4–FERM cassettes with GST-tubulin tail; format: binding; conditions: SDS–PAGE
Procedure, shortened: (§1)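 Human myosin-X MyTH4–FERM cassette (wild type or site-directed mutants) was expressed in E. coli BL21Star(DE3) at 20°C with 0.1 mM IPTG. It was Ni-NTA purified, then His-tag cleaved with HRV3C, then run over cation exchange and gel filtration. GST bait was human DCC 1390–1447 or β2B-tubulin 390–445. Cassette and bait were mixed with glutathione-Sepharose at 4°C, washed, and eluates resolved by SDS–PAGE.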

microtubules = conditions: ref Weber et al, 2004; cited from earlier work
[5] = tested on: myosin-X MyTH4–FERM cassette; test: Gel filtration and AUC of cassette–DCC P3 complex; format: binding, human; conditions: through the MyTH4–FERM cassette
DCC [6] = conditions: yeast two-hybrid; ref Zhu et al, 2007; cited from earlier work
[7] = Analytical ultracentrifugation; format: physicochemical; conditions: AUC, mono-modal peak
Procedure, shortened: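 Sedimentation velocity at 20°C and 25 000 r.p.m. Purified protein was in 20 mM Tris (pH 8.5), 150 mM NaCl and 5 mM DTT, at 1 mg/ml (14 μM). Sedimentation data were fitted to obtain the species distribution.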

DCC [8] = test: Co-immunoprecipitation of DCC with myc-tagged myosin-X MyTH4–FERM; format: cell-based; conditions: HEK293T cells, anti-myc antibody, immunoblot
DCC P3 peptide = test: Pull-down of wild-type and mutated MyTH4–FERM cassettes with GST-DCC P3 peptide; format: binding, human; conditions: SDS–PAGE
Procedure, shortened: as §1

α-tubulin C-terminal acidic tail peptide: GST-fused C-terminal tail peptide of α1A-tubulin (399–451)
binding of tubulin C-terminal acidic tail peptides [1]: binds

β-tubulin C-terminal acidic tail peptide: GST-fused C-terminal acidic tail peptide of β2B-tubulin (390–445) ({GST}-RRKAFLHWYTGEGMDEMEFTEAESNMNDLVSEYQQYQDATADEQGEFEEEEGEDEA; not fully specified)
binding of tubulin C-terminal acidic tail peptides [1]: binds

B1: GST-fused DCC P3 peptide (residues 1390–1447) (peptide, UniProt P43146 1390-1447, looked up)
chain: ARSPLLPVSVPTAPEVSEESHKPTEDSANVYEQDDLSEQMASLEGLMKQLNAITGSAF
binding result [2]: binds

B2: GST-fused β2B-tubulin C-terminal acidic tail peptide (390–445) (peptide, UniProt Q9BVA1 390-445, looked up)
chain: RRKAFLHWYTGEGMDEMEFTEAESNMNDLVSEYQQYQDATADEQGEFEEEEGEDEA
modifications: also: GST-fused (side not given here)
binding result [3]: binds

B3: MyTH4–FERM cassette (protein)
chain: T1 sequence (looked up) with D162K, D165K
modifications: left off: His6, N-terminal, cleaved
binding to β2B-tubulin C-terminal tail peptide [4]: shows binding
microtubule association (microtubules): sufficient to confer microtubule association
cargo-mediated dimerization of myosin-X [5]: no cargo-mediated dimerization was observed
binding to α- and β-tubulin acidic tails ([1]; SDS–PAGE): binds both α- and β-tubulin acidic tails
DCC binding in two-hybrid assay (DCC [6]): sufficient for DCC and neogenin binding; also recorded: full DCC-binding affinity
association state in solution [7]: monomer

B4: myc-tagged myosin-X MyTH4–FERM cassette: myc-tagged full-length MyTH4–FERM cassette (residues 1486–2058) (protein)
chain: TRWSSAIQNVTDTKAPIDTPTQQLIQDIKENCLNSDVVEQIYKRNPILRYTHHPLHSPLLPLPYGDINLNLLKDKGYTTLQDEAIKIFNSLQQLESMSDPIPIIQGILQTGHDLRPLRDELYCQLIKQTNKVPHPGSVGNLYSWQILTCLSCTFLPSRGILKYLKFHLKRIREQFPGSEMEKYALFTYESLKKTKCREFVPSRDEIEALIHRQEMTSTVYCHGGGSCKITINSHTTAGEVVEKLIRGLAMEDSRNMFALFEYNGHVDKAIESRTVVADVLAKFEKLAATSEVGDLPWKFYFKLYCFLDTDNVPKDSVEFAFMFEQAHEAVIHGHHPAPEENLQVLAALRLQYLQGDYTLHAAIPPLEEVYSLQRLKARISQSTKTFTPCERLEKRRTSFLEGTLRRSFRTGSVVRQKVEEEQMLDMWIKEEVSSARASIIDKWRKFQGMNQEQAMAKYMALIKEWPGYGSTLFDVECKEGGFPQELWLGVSADAVSVYKRGEGRPLEVFQYEHILSFGAPLANTYKIVVDERELLFETSEVVDVAKLMKAYISMIVKKRYSTTRSASSQGSSR
modifications: left off: myc, end not stated, kept
co-immunoprecipitation of DCC (DCC [8]): co-immunoprecipitation of DCC

B5: myc–MyTH4–FERM(ΔC): residues 1486–1954, lacks subdomain C of the FERM domain (protein)
chain: TRWSSAIQNVTDTKAPIDTPTQQLIQDIKENCLNSDVVEQIYKRNPILRYTHHPLHSPLLPLPYGDINLNLLKDKGYTTLQDEAIKIFNSLQQLESMSDPIPIIQGILQTGHDLRPLRDELYCQLIKQTNKVPHPGSVGNLYSWQILTCLSCTFLPSRGILKYLKFHLKRIREQFPGSEMEKYALFTYESLKKTKCREFVPSRDEIEALIHRQEMTSTVYCHGGGSCKITINSHTTAGEVVEKLIRGLAMEDSRNMFALFEYNGHVDKAIESRTVVADVLAKFEKLAATSEVGDLPWKFYFKLYCFLDTDNVPKDSVEFAFMFEQAHEAVIHGHHPAPEENLQVLAALRLQYLQGDYTLHAAIPPLEEVYSLQRLKARISQSTKTFTPCERLEKRRTSFLEGTLRRSFRTGSVVRQKVEEEQMLDMWIKEEVSSARASIIDKWRKFQGMNQEQAMAKYMALIKEWPGYG
modifications: left off: myc, end not stated, kept
co-immunoprecipitation of DCC (DCC [8]): no interaction

B6: Myo-X (K1647D/K1650D) (protein)
chain: T1 sequence (looked up)
modifications: left off: His6, N-terminal, cleaved
binding to β2B-tubulin C-terminal tail peptide [4]: abolished binding
binding to DCC P3 peptide (DCC P3 peptide): only weakly affected binding
binding to DCC P3 peptide (DCC P3 peptide; listed as K1647D/K1650D): only a slight reduction in DCC binding

B7: Myo-X (F2002K) (protein)
chain: T1 sequence (looked up) with D162K, D165K, F497K
modifications: left off: His6, N-terminal, cleaved
binding to β2B-tubulin C-terminal tail peptide [4]: no effect on tubulin tail binding
binding to β2B-tubulin C-terminal tail peptide ([4]; listed as F2002K): no effect on binding to the tubulin tail
binding to DCC P3 peptide (DCC P3 peptide): abolished the binding
binding to DCC P3 peptide (DCC P3 peptide; listed as F2002K): abolished DCC binding

Source: publication PMC3155308 (The EMBO Journal, 2011)
